# Source: PubChem BioAssay (Johns Hopkins Ion Channel Center)
# MrgX1 agonist = activates human MrgX1 receptor signaling; Q96LB2; MrgX1-HEK293 cells, Fluo-4 calcium fluorescence, agonist mode; stronger effect = higher value; B-score at 10 µM; 310,000 compounds, 0.44% hits;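 active = calcium response B-score plate-corrected fluorescence ratio at least 3 library SD, with starting fluorescence B-score inside 5 SD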
# Target sequence (Q96LB2 whole entry, looked up): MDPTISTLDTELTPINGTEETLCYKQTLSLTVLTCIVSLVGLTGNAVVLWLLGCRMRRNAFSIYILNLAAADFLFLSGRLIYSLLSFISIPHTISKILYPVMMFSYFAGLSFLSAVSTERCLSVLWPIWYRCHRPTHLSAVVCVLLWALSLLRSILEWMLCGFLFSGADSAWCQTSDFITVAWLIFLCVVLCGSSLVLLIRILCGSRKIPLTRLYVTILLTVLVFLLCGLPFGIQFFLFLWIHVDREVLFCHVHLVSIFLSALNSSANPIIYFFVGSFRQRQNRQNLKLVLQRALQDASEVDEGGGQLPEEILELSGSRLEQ
#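 Assay system: stable human MrgX1 HEK293 cell line. Quantity: 15,000 cells per well. Schedule: cells plated overnight, dye loaded 0.5 h 37 °C, 0.5 h room temperature. Detection: Fluo-4 NW calcium-flux fluorescence, kinetic read. Read-out basis: peak-minus-minimum fluorescence over baseline, converted to B scores. Control set: positive and negative control wells on each plate.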
# RGS4 block = human RGS4 inhibition; AID 463165; B-score at 10 µM; 310,000 compounds, 0.45% hits; HEK293 M3R/RGS4 inducible, Fluo-4 calcium flux; stronger effect = higher value; triggered by carbachol at its EC20;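 active = B-score, a plate-corrected calcium signal, over three deviations above library mean, with baseline fluorescence within five deviations of library mean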;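 also: RGS4 expression induced by doxycycline in cells with stable M3 receptor; B-score is computed from the integrated fluorescence ratio over baseline after carbachol; higher B-score means a larger calcium signal and so more RGS4 inhibition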
# Target sequence (P49798 whole entry, looked up): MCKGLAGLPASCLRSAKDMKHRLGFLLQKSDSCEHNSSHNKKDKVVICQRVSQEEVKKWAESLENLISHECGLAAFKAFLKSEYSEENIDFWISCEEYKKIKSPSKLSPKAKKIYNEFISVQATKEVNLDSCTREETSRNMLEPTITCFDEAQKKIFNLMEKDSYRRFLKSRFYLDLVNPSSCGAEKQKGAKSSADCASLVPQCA
# RGS4 act = RGS4 potentiation or activation | HEK293 M3R/inducible RGS4, carbachol calcium flux Fluo4; stronger effect = lower value | B-score at 10 µM | 310,000 compounds, 0.92% hits;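 active = B-score of the integrated calcium signal more than 4 SD below the library mean, with starting fluorescence not abnormally high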;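 also: negative B-score means reduced calcium response which marks RGS4 activation or potentiation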
#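 Assay system: Inducible-RGS4 HEK293 cells carrying M3 receptor | Schedule: Compound preincubation 20 min at room temperature before agonist | Signal: Kinetic calcium fluorescence imaging with Fluo4-AM dye, 2 µM | Read-out basis: B score from integrated fluorescence ratio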
# MrgX1 PAM = allosterically activates human MrgX1 receptor signaling; Q96LB2; MrgX1-HEK293, Fluo-4 calcium flux, FDSS; stronger effect = higher value; B-score at 10 µM; 310,000 compounds, 0.63% hits;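 active = plate-corrected calcium response at least 3 library SD above typical, normal starting fluorescence, not activating the receptor alone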;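 also: compound read alongside a low EC10 to EC30 dose of BAM8-22 agonist; peak minus trough fluorescence over baseline measured at the second addition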
# MrgX1 antagonist = human MrgX1 receptor antagonism, primary screen; 310,000 compounds, 1.3% hits; B-score at 10 µM; Q96LB2; MRGX1-HEK293 calcium flux, Fluo-4, BAM8-22 antagonism; stronger effect = lower value;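 active = calcium-response B-score plate-corrected more than 3 library SD below zero, starting fluorescence within 5 deviations, no agonist response on first addition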;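 also: peak minus trough fluorescence over baseline after final BAM8-22 challenge near maximal dose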
# RGS4 activ val = RGS4 activation, validation assay | shares compounds with RGS4 act | HEK293 M3R/RGS4 inducible, carbachol calcium flux Fluo4 | inhibition, % at 10 µM | 1,100 compounds, 89% hits | AID 602282;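 active = inhibition above 3 SD of the buffer control wells, cut at about 41% in these data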;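 also: signal is the integrated peak-minus-minimum Fluo4 fluorescence over baseline ratio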
# M3R Ca counter = counter-screen for RGS4 activators: effect in non-induced cells | 1,100 compounds, 82% hits | AID 602283 | inhibition, % at 10 µM | shares compounds with RGS4 act | HEK293 M3R non-induced RGS4, Fluo4 calcium flux; after carbachol challenge at its EC90;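 active = inhibition exceeding 3 SD of buffer-only control wells, cut at about 26% in these data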;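 also: percent drop in integrated peak-minus-baseline over baseline Fluo4 ratio after carbachol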
# A number is an active result; i = inactive; nt = no result shown. Hits are enriched below; roughly 3.5% of the tested compounds scored in any of these assays.
SMILES,MrgX1 agonist,RGS4 block,RGS4 act,MrgX1 PAM,MrgX1 antagonist,RGS4 activ val,M3R Ca counter
CC(C)c1cc(-c2cc(C(=O)NCc3ccccc3)on2)nc(NCC2CC2)n1,i,i,-8.36,i,i,92.5,92.3
CCOc1ccc2nc(NC(=O)C3(C)CC3(Br)Br)sc2c1 (stereo unspecified),i,i,-8.12,i,i,68.5,83.8
CCCCN(C1CCS(=O)(=O)C1)S(=O)(=O)c1ccc(OC)c(OC)c1 (stereo unspecified),i,i,i,i,i,nt,nt
CC(C)(O)C#Cc1ccc(CN2CCCC(CO)(Cc3cccc(Cl)c3)C2)cc1 (stereo unspecified),i,i,-8.98,i,i,76.0,31.3
CSc1n[nH]c(NC2=CC(=O)CCC2)n1,i,i,-7.66,i,i,i,i
O=S(=O)(Nc1nc2ccccc2[nH]1)c1ccccc1,i,i,-8.2,i,i,91,39
O=C(O)CCCNc1ccc(S(=O)(=O)N2CCCCC2)cc1,i,i,i,i,i,nt,nt
CC1CCCN(CC(=O)Nc2ccc(S(=O)(=O)N3CCCC3)cc2)C1 (stereo unspecified),i,i,-9.22,i,i,85.0,40.8
O=C1CCC(c2ccccc2)(C2CCN(Cc3ccccc3)CC2)C(=O)N1 (stereo unspecified),i,i,-7.8,i,i,94,94
CC(C)(C)S(=O)(=O)c1ccsc1C(=O)O,i,i,-16,i,i,i,i
O=C(Oc1ccc(OC(=O)N2CCCCC2)cc1)c1ccccc1,i,i,-10.5,i,i,61.5,83.8
CCSc1nnc(NC(=O)C(NC(=O)c2ccc(Cl)cc2)C(C)C)s1 (stereo unspecified),i,i,-9.4,i,i,i,i
O=C(CN1CCCC1)N1c2ccccc2C=Cc2ccccc21,i,i,-10,i,i,82,41
O=C(N/N=C/C1=C(N2CCOCC2)C(=C\c2ccccc2)/CC1)Nc1ccccc1,i,i,i,i,i,nt,nt
CN1CCN(C(=O)c2ccc(COc3ccc(C(C)(C)C)cc3)o2)CC1,i,i,-7.73,i,i,89.5,41.3
CCn1cc(CN2CCC(n3nccc3NC(=O)c3ccc(OC)cc3)CC2)cn1,i,i,-7.72,i,i,66.0,83.8
COc1ccc(C(=O)COC(=O)C(CCSC)NS(=O)(=O)c2ccc(Cl)cc2)cc1 (stereo unspecified),i,i,i,i,i,nt,nt
CN1CCN(c2nc(-c3cccs3)cc(C(F)(F)F)n2)CC1,i,i,-8.7,i,i,92,38
COc1cc(C(=O)Oc2cccc(Nc3ncnc4ccccc34)c2)cc(OC)c1OC,i,i,-12,i,i,92,80
CCN(CC)c1ccc(N=Cc2cc(Br)ccc2O)cc1,i,i,i,i,i,nt,nt
COc1ccc2cc(C(=O)N3CCC(Cc4ccccc4)CC3)[nH]c2c1,i,i,-7.9,i,i,i,i
Cc1occc1C(=O)N1CCCC(N2CCN(c3ccccc3F)CC2)C1 (stereo unspecified),i,i,i,i,i,nt,nt
c1ccc(-c2ccc(Oc3cc(N4CCOCC4)nc(-c4ccccc4)n3)cc2)cc1,i,i,i,i,i,nt,nt
COC(=O)C1=C(C)N(C)C(=O)NC1c1ccc(C)cc1 (stereo unspecified),i,i,i,i,i,nt,nt
Cc1ccccc1NC(=O)c1cccc2nc3ccccc3nc12,i,i,-7.8,i,i,86,59
SMILES,MrgX1 agonist,RGS4 block,RGS4 act,MrgX1 PAM,MrgX1 antagonist,RGS4 activ val,M3R Ca counter
Cc1ccc(/C=C/C(=O)c2ccccc2O)cc1,i,i,i,i,i,nt,nt
O=C(CC(Nc1ccc(F)cc1)C(=O)O)c1ccccc1 (stereo unspecified),i,i,i,i,i,nt,nt
COCCCn1c(SCC(=O)N2CC(=O)Nc3ccccc32)nnc1-c1ccoc1C,i,i,i,i,i,nt,nt
O=C(CCc1nnc(CCCCc2ccccc2)o1)NCCn1cccn1,i,i,i,i,i,nt,nt
CC(=O)Cc1nsc(NC(=O)c2ccccc2Cl)n1,i,i,i,i,i,nt,nt
CCCOc1ccc(N2CC(C(=O)NC3=NCCS3)CC2=O)cc1 (stereo unspecified),i,i,i,i,i,nt,nt
COc1ccc(-c2[nH]ncc2CN(Cc2nccn2C)C(C)C)c(F)c1,i,i,i,i,i,nt,nt
COc1ccc(-c2csc(N3CCN(c4cc(C)nc5ccccc45)CC3)n2)cc1OC,i,i,-8.49,i,i,92.5,86.3
Cc1cccc(CSCc2ccc(C(=O)O)o2)c1,i,i,i,i,i,nt,nt
CCCCNC(=O)Cn1nc([N+](=O)[O-])c([N+](=O)[O-])c1C,i,i,i,i,-5.38,nt,nt
CC(C)(Cc1ccccc1)/[N+]([O-])=C\c1ccccc1,i,i,i,i,i,nt,nt
O=C(N/N=C/c1cc(Br)ccc1OC(=O)c1ccc(Br)cc1)c1ccncc1,i,i,i,i,i,nt,nt
COc1cc(CNCc2cccs2)ccc1OCC(=O)NC(C)(C)C,i,i,-8.03,i,i,46.0,83.8
CCOC(=O)c1c(NC(C)=O)sc2c(OCC(O)CNC(C)(C)C)c(Br)ccc12 (stereo unspecified),i,i,-10,i,i,94,94
CCOC(=O)N1CCC(N2CCN(CCC(C)C)C(CCO)C2)CC1 (stereo unspecified),i,i,-10.4,i,i,77.5,29.8
Cc1nc(N2CCN(c3ccccc3O)CC2)c2c(-c3ccccc3)csc2n1,i,i,-11.3,i,i,89.5,33.8
Cc1nn(CC(=O)NCCc2ccco2)c(=O)c2nn(-c3ccccc3)c(C)c12,i,i,i,i,i,nt,nt
CC(C)CSC1=NSC2=NC(=O)/C(=C\c3coc4ccccc4c3=O)C(=N)N12,i,i,-12.1,i,i,98.5,99.8
C=CCn1c2ccccc2c2nnc(SCCN3CCOCC3)nc21,i,i,i,i,i,nt,nt
c1ccc(COc2ccc(OCCCN3CCCC3)cc2)cc1,i,i,-11,i,i,94,57
CCN(C(=O)Cn1c(=O)oc2ccccc21)c1cccc(C)c1,i,i,i,i,i,nt,nt
CCCC1Oc2ccccc2C(=O)N(CC(=O)c2ccc3c(c2)OCCO3)C1=O (stereo unspecified),i,i,-9,i,i,58,i
Cc1ccc(/C=N\NC(=O)Cc2noc3ccccc23)cc1,i,i,i,i,i,nt,nt
Cc1ccccc1CN1C(=O)/C(=C\c2ccc(C(=O)NCCN3CCOCC3)cc2)Sc2ccccc21,i,i,-12.1,i,i,90.5,81.3
O=C(O)C1C2CCC(O2)C1C(=O)Nc1ccccc1Br (stereo unspecified),i,i,i,i,i,nt,nt
CCCN(CC(=O)Nc1ccccc1C)C(=O)C1CCN(c2ncnc3sc(C)c(C)c23)CC1,i,i,-8.7,i,i,64,27
